Data published in ChEMBL document CHEMBL1122553, “Tetrahydropyrrolo[1,2-a]quinoxalines and tetrahydropyrrolo[1,2-a]pyrido[3,2-a]pyrazines: vascular smooth muscle relaxants and antihypertensive agents” (1984).

What was measured:
Oryctolagus cuniculus = species on record: Oryctolagus cuniculus; assay: The vascular smooth muscle relaxant activity was expressed as percent relaxation of the developed isometric tension in potassium depolarized rabbit aortic smooth muscle; type: functional, Aorta
How it was run: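 Transverse thoracic aorta strips from female New Zealand albino rabbits in Krebs solution (95% O2/5% CO2, 37 °C), held at 4 g isometric tension and equilibrated 90 min. Strips were primed with high-K+ (100 mM) solution plus 2.5 mM CaCl2, rinsed, then recontracted. After 20 min of sustained contraction, drug was added at 10⁻⁵ M final. Tension 20 min later was compared with pre-drug tension and given as % relaxation.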

Rattus norvegicus = assay: Antihypertensive activity expressed as maximal change in systolic blood pressure (SBP) from pretreatment levels at either 1.5 or 4 hr after dosing; type: functional, Artery
How it was run: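 Male spontaneously hypertensive rats (Okamoto-Aoki, ~300-400 g), fasted at least 16 h, given a single oral 50 mg/kg dose by stomach tube; groups of four, with vehicle-only controls. Systolic pressure taken indirectly by tail plethysmography after 10 min warming at 38 °C, before dosing and at 1.5 and 4 h after. Reported as X ± SE.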

| Structure (SMILES) | Vascular relaxation (Oryctolagus cuniculus) [%] | Max SBP (Rattus norvegicus) [mmHg] |
| --- | --- | --- |
| COc1cccc(OC)c1CN1CC2CCCN2c2ccccc21 (centres undefined) | 13 | -5 |
| COc1cccc(OC)c1CN1C(=O)C2CCCN2c2ccccc21 (centres undefined) | 30 | -19 |
| COc1cccc(OC)c1CN1CC2CCCN2c2ncccc21 (centres undefined) | 54 | -6 |
| c1ccc2c(c1)NCC1CCCN21 (centres undefined) | 0 | -17 |
| O=C1C2CCCN2c2ccccc2N1Cc1ccccc1 (centres undefined) |  | -4 |
| O=C1C2CCCN2c2ncccc2N1Cc1ccccc1 (centres undefined) | 0 | -39 |
| CN(C)CCN1C(=O)C2CCCN2c2ncccc21 (centres undefined) | 0 | -22 |
| COc1cccc(OC)c1C(=O)N1CC2CCCN2c2ccccc21 (centres undefined) | 6 | -13 |
| O=C1Nc2ccccc2N2CCCC12 (centres undefined) | 0 | -26 |
| O=C1C2CCCN2c2ncccc2N1Cc1ccncc1 (centres undefined) | 0 | -38 |
| COc1cccc(OC)c1CN1C(=O)C2CCCN2c2ncccc21 (centres undefined) | 5 | -18 |
| O=C1C2CCCN2c2ccccc2N1Cc1ccncc1 (centres undefined) |  | -2 |
| COC(=O)C1=C(C)NC(C)=C(C(=O)OC)C1c1ccccc1[N+](=O)[O-] [NIFEDIPINE] | 75 | -68 |
